hERG rescue: shields human hERG channel from block by proarrhythmic agents; Q12809; activation (rescue from dofetilide block), less the hit threshold, % at 10 µM; CHO-hERG, FluxOR thallium flux, dofetilide IC70 present; hit rate 0.51% among 310,000;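 active = activation above the mean of controls blocked by dofetilide plus 5 SD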;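 note: thallium influx through hERG after potassium depolarization seen as dye fluorescence rise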
KCNK3 block: human KCNK3 channel inhibition, primary screen; hit rate 0.84% among 340,000; CHO-KCNK3 thallium flux, FluxOR fluorescence; stronger effect = lower value; B-score at 10 µM; O14649;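 active = B-score under library mean minus 4 SD, starting fluorescence ratio at most library mean plus 5 SD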;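 note: more negative B-score means stronger inhibition of thallium flux through KCNK3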
Cl transport mod: modulators of human KCC2 chloride dependent transport | hit rate 2.2% among 190,000 | B-score of Tl+ flux slope (higher = more flux/activation; lower = inhibition) at 10 µM | AID 1456 | KCC2 cells, thallium flux FluoZin-2 fluorescence;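 active = thallium flux slope and its plate-corrected score both differing from the plate sample mean at a set confidence after two filtering rounds, in either direction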;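 note: slope of fluorescence scaled to starting intensity during 10 to 20 s after thallium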
Target sequence (Q9H2X9 whole entry, looked up): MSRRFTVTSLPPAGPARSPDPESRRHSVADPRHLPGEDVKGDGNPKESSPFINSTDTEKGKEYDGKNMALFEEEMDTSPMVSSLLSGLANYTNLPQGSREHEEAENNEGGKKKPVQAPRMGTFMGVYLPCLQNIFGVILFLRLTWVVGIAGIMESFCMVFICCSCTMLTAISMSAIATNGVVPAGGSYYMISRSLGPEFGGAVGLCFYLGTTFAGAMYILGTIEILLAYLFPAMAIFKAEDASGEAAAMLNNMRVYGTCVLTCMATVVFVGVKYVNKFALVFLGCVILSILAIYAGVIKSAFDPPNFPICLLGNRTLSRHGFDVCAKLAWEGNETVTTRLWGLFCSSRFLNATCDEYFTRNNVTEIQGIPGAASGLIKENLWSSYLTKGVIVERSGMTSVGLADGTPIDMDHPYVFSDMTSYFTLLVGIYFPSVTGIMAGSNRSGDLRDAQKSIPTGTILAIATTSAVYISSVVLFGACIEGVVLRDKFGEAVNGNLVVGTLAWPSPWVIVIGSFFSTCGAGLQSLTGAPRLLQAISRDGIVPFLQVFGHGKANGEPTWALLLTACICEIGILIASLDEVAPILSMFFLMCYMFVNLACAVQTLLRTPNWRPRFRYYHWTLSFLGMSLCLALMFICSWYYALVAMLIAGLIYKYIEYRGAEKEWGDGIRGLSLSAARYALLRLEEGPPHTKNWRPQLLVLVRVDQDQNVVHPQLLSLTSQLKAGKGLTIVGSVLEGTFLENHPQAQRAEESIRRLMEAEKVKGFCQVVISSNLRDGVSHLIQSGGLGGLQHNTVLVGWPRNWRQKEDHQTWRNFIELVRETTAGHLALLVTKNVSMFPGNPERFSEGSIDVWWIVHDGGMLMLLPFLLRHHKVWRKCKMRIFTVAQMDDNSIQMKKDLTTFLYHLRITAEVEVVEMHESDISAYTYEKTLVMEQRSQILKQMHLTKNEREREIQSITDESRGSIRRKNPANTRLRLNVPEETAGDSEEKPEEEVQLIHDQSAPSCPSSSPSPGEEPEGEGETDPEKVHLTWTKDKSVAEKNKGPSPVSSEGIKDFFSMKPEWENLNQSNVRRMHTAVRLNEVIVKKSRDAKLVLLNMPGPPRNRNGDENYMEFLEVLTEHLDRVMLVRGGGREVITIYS
KCNK9 inh: human KCNK9 channel inhibition. HEK293 KCNK9, FluxOR thallium flux fluorescence; stronger effect = lower value. B-score at 10 µM. hit rate 1.2% among 310,000. AID 488922;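 active = ratio B-score over 3 SD below the library mean, with starting fluorescence within 5 SD of its mean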;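 note: negative B-score means less thallium flux so channel inhibition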
KCNQ1 pot: potentiates or activates the human KCNQ1 potassium channel; P51787; CHO-K1 KCNQ1, thallium flux FluxOR fluorescence; stronger effect = higher value; B-score at 10 µM; hit rate 0.35% among 310,000;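 active = fluorescence ratio B-score, a plate-corrected score, at least three library SD, with initial intensity B-score within 5 SD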
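Test system: CHO-K1 cells stably expressing KCNQ1 / Medium: assay buffer / Also added: depolarizing K+/Tl+ stimulus, K2SO4 and Tl2SO4 each 12.5 mM in 5x stock / Incubation: 90 min dye loading and 20 min compound exposure, both at room temperature / Signal: thallium influx via FluxOR fluorescence, kinetic imaging / Evaluation: B score of baseline-normalized fluorescence ratio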
KCNQ1 block: inhibitors of human KCNQ1 potassium channel. P51787. CHO-K1 KCNQ1, FluxOR thallium flux fluorescence; stronger effect = higher value. B-score at 10 µM. hit rate 1.3% among 310,000. AID 2642;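 active = compounds whose thallium flux B-score, printed positive for inhibition, exceeds three library SD while starting fluorescence stays within three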;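 note: channel opened by potassium depolarization with thallium stimulus after 20 min compound exposure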
KCNK9 block conf: confirmation of human KCNK9 potassium channel inhibitors; shares compounds with KCNK9 inh; HEK293 KCNK9 cells, FluxOR thallium flux fluorescence; inhibition, % at 10 µM; hit rate 43% among 4,900;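 active = thallium signal inhibited by more than 5 SD of the compound-free buffer control wells, on both duplicate plates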
Kir21 sel: tests whether KCNK9 modulators also affect mouse Kir2.1; inhibition, % at 10 µM; shares compounds with KCNK9 inh; Kir2.1 cells, FluxOR thallium flux fluorescence; hit rate 4% among 4,900;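 active = thallium signal drop more than 5 SD beyond the mean of the no-compound control wells, seen in both duplicate plates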;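 note: signal is fluorescence rise after thallium addition divided by baseline fluorescence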
HEK293 Tl ctr: second check of KCNK9 modulator effects in non-induced HEK293 cells; inhibition, % at 10 µM; FluxOR thallium flux; AID 492997; shares compounds with KCNK9 inh; hit rate 40% among 4,900;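 active = thallium signal drop beyond 5 SD of the untreated control mean, on both duplicate plates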
Each line names hits and unclear results; the compound was inactive in the other large screens (follow-up assays come after a bar, where shown). Rows were chosen to be rich in hits. Some 4.1% of all compounds tested hit in one or more screens of this group.

COc1ccc(CN2CCC(CO)(Cc3ccccc3C(F)(F)F)CC2)c(F)c1	none | KCNK9 block conf inactive | Kir21 sel inactive | HEK293 Tl ctr inactive
CCOC(=O)C1(CCCc2ccccc2)CCN(C(=O)Cc2nonc2C)CC1	none (no result: Cl transport mod) | KCNK9 block conf inactive | Kir21 sel inactive | HEK293 Tl ctr inactive
Cc1ccc(C)c(OCCn2c(=O)c3c(ncn3C3CCCC3)n(Cc3ccccc3)c2=O)c1	none | KCNK9 block conf inactive | Kir21 sel inactive | HEK293 Tl ctr inactive
Cc1ccc(C(=O)CSC2=C(C#N)C(c3ccco3)C3=C(CC(C)(C)CC3=O)N2)cc1 (centres undefined)	KCNK3 block -10, KCNK9 inh -8.4 (no result: Cl transport mod) | KCNK9 block conf 46% | Kir21 sel inactive | HEK293 Tl ctr 33%
COc1cc(-c2csc(NC3CCCCC3)n2)cc(OC)c1OC	none (no result: Cl transport mod) | KCNK9 block conf inactive | Kir21 sel inactive | HEK293 Tl ctr inactive
c1ccc(SCCN2CCN(c3ccccc3)CC2)cc1	none (no result: Cl transport mod) | KCNK9 block conf inactive | Kir21 sel inactive | HEK293 Tl ctr inactive
Cc1nc(-c2cccc(S(=O)(=O)N3CCCCCC3)c2)cs1	none | KCNK9 block conf inactive | Kir21 sel inactive | HEK293 Tl ctr inactive
CCCc1ccc(S(=O)(=O)N2CCN(C(C)C(=O)NCc3ccccc3)CC2)cc1 (centres undefined)	none (no result: hERG rescue, Cl transport mod, KCNK9 inh, KCNQ1 pot, KCNQ1 block)
CCC1SC2=NC(C)=C(C(=O)OCC(C)C)C(/C=C/c3ccccc3OC)N2C1=O (centres undefined)	none | KCNK9 block conf 32% | Kir21 sel inactive | HEK293 Tl ctr 47%
Cc1cccc(N=Nc2c(C)nn(-c3ccccc3)c2N)c1C	KCNK9 inh -9.3 | KCNK9 block conf 34% | Kir21 sel inactive | HEK293 Tl ctr inactive
CC(C)(C)S(=O)N1Cc2cc(CO)cc(-c3ccccc3)c2[C@@H]1CCO (some centres undefined)	none (no result: hERG rescue, Cl transport mod, KCNK9 inh, KCNQ1 pot, KCNQ1 block)
COc1ccc(NC(=O)c2ccc3c(c2)S(=O)(=O)N=C2CCCCCN23)cc1S(N)(=O)=O	none (no result: hERG rescue, Cl transport mod, KCNK9 inh, KCNQ1 pot, KCNQ1 block)
O=C(CCCSc1ccccc1)Nc1ccc(Cl)c(S(=O)(=O)N2CCOCC2)c1	none (no result: hERG rescue, Cl transport mod, KCNK9 inh, KCNQ1 pot, KCNQ1 block)
O=C(NC(=S)NCC1CCCO1)c1ccccc1Br (centres undefined)	none
C/C(=N\NC(=O)c1ccccc1[N+](=O)[O-])c1ccc(Br)s1	none
Cc1ccc(C)c(C(=O)COC(=O)c2cc(Cl)nc3ccccc23)c1	KCNK9 inh -9.4 | KCNK9 block conf 67% | Kir21 sel inactive | HEK293 Tl ctr 45%
COc1ccc(C(=O)NCc2ccc(N3CCN(C(=O)OC(C)(C)C)CC3)cc2)cc1	none | KCNK9 block conf inactive | Kir21 sel inactive | HEK293 Tl ctr inactive
C/C(=N\NC(=O)c1ccc2c(c1)OCO2)c1ccc(NC(=O)CCCC(=O)O)cc1	none (no result: Cl transport mod)
Cc1ccc(NC(=O)C(OC(=O)c2ccccc2Cl)c2ccccc2)cc1Cl (centres undefined)	none
CSCCC(NC=O)C(=O)NC(C)C(=O)O (centres undefined)	none (no result: hERG rescue, Cl transport mod, KCNK9 inh, KCNQ1 pot, KCNQ1 block)
N#CCCN(NC(=O)OCc1ccccc1)C(=O)OCc1ccccc1	none (no result: hERG rescue, Cl transport mod, KCNK9 inh, KCNQ1 pot, KCNQ1 block)
Cc1cc(C)nc(N/N=C/c2ccccc2OCc2ccc([N+](=O)[O-])cc2)n1	KCNK9 inh -14.9 | KCNK9 block conf 51.0% | Kir21 sel inactive | HEK293 Tl ctr 28.5%
CCN(c1ccccc1)S(=O)(=O)c1cc([N+](=O)[O-])ccc1N	KCNK9 inh -10.6 | KCNK9 block conf 41.0% | Kir21 sel 31.0% | HEK293 Tl ctr 33.0%
CCOC(=O)c1c(-c2ccccc2)csc1NC(=O)CSc1nc(C)cc(C)n1	none | KCNK9 block conf inactive | Kir21 sel inactive | HEK293 Tl ctr inactive
O=C(CSc1ccc(-c2cccs2)nn1)NCc1ccccc1Cl	none (no result: KCNK3 block)
O=c1c2ccccc2nc(/C=C/c2cccnc2)n1CCc1ccccc1	KCNK9 inh -9.3 | KCNK9 block conf inactive | Kir21 sel inactive | HEK293 Tl ctr 27%
CC(C)(C)[C@H]1C=C(C(=O)NCc2nc3ccccc3[nH]2)O[C@@H](OCCCCO)C1	none
CC(C)CCN(CCC(C)C)CC(O)Cn1c2ccccc2c(=O)c2ccccc21 (centres undefined)	KCNK9 inh -8.11 (no result: Cl transport mod) | KCNK9 block conf 42.5% | Kir21 sel inactive | HEK293 Tl ctr 27.5%
C/C(=N\NC(=O)c1c[nH]c2ccccc12)c1ccccn1	none
CC(OC(=O)Cn1cc(C(F)(F)F)ccc1=O)C(=O)N(C)c1ccccc1 (centres undefined)	none (no result: hERG rescue, Cl transport mod, KCNK9 inh, KCNQ1 pot, KCNQ1 block)
COc1ccc(-n2c(C)cc(C(=O)Cn3nc(C(=O)O)c4ccccc4c3=O)c2C)cc1	none | KCNK9 block conf inactive | Kir21 sel inactive | HEK293 Tl ctr inactive
CCOc1ccccc1N1CC(O)=C(c2nc3ccccc3s2)C1=N	none
O=C(COc1ccc(C(=O)c2ccccc2)cc1)NCC(=O)Nc1ccccc1Br	none
O=C(NCc1cccnc1)c1ccc(COc2ccccc2Cl)o1	none
NC(=O)CCN(Cc1ccccc1)S(=O)(=O)c1ccccc1	none
COC(=O)c1ccccc1-n1c(C)nc(=O)c(-c2ccccc2)c1C	none (no result: Cl transport mod)
O=C(Cc1cccs1)Nc1nc(-c2ccc(F)c(F)c2)cs1	none (no result: Cl transport mod)
CC(C)(C)NC(=S)NC(=O)C12CC3CCC(CC(C3)C1)C2	none | KCNK9 block conf inactive | Kir21 sel inactive | HEK293 Tl ctr inactive
CC(=O)Nc1ccc(NC(=O)C(C)Sc2nnc(C3CC3)n2-c2ccccc2)cc1 (centres undefined)	none (no result: hERG rescue, Cl transport mod, KCNK9 inh, KCNQ1 pot, KCNQ1 block)
Cc1ccc(SCCN2CCN(CCc3ccccc3)CCC2=O)cc1	none | KCNK9 block conf inactive | Kir21 sel inactive | HEK293 Tl ctr inactive
CC(OC(=O)c1ccccc1NS(=O)(=O)c1cccc(C(F)(F)F)c1)C(=O)N(C)Cc1ccccc1 (centres undefined)	KCNK9 inh -13 | KCNK9 block conf 64% | Kir21 sel inactive | HEK293 Tl ctr 31%
S=c1[nH]nc(-c2ccc(Cl)cc2Cl)n1-c1ccccc1	none (no result: Cl transport mod)
Cc1ccc2c(CC(=O)N3CCN(S(=O)(=O)c4ccccc4)CC3)coc2c1	none (no result: hERG rescue, Cl transport mod, KCNK9 inh, KCNQ1 pot, KCNQ1 block)
Cc1ccc(C)c(N=C2CCCN2Cc2ccccc2)c1C#N	KCNK9 inh -8.9 | KCNK9 block conf inactive | Kir21 sel inactive | HEK293 Tl ctr 36%
Cc1cc(S(=O)(=O)N2CCCC(N(C)CCc3ccccn3)C2)c(C)cc1Cl (centres undefined)	none (no result: Cl transport mod) | KCNK9 block conf inactive | Kir21 sel inactive | HEK293 Tl ctr inactive

Screening data: PubChem, several laboratories
